Measurements taken from ChEMBL document CHEMBL3992522, “Antileishmanial Activity of Pyrazolopyridine Derivatives and Their Potential as an Adjunct Therapy with Miltefosine” (J Med Chem, 2017).
Active and inactive are the calls of the source. The calls are words filed in the database; no cut-off is given here.

Key:
Format in all cases: functional
[1] = tested on: Leishmania donovani; assay: Antileishmanial activity against Leishmania donovani MHOM/IN/80/DD8 promastigote forms harboring luciferase gene at 25 uM after 72 hrs by Steady-Glo reagent based luminescence assay relative to control; details: MHOM/IN/80/DD8, 72 h, read-out: GI
Outline: (§1)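 Exponential-phase Dd8-Luc promastigotes at 1×10^6/mL in M199 with 10% FBS, 24 °C, given 50 and 25 µM for 72 h. Vehicle 0.1% DMSO. Steady-Glo added 1:1, luminescence (RLU) read. IC50 from four-parameter Hill regression, derived only where inhibition exceeded 90%. Means of at least three independent experiments.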

[2] = tested on: Leishmania donovani; assay: Antileishmanial activity against Leishmania donovani MHOM/IN/80/DD8 promastigote forms harboring luciferase gene at 50 uM after 72 hrs by Steady-Glo reagent based luminescence assay relative to control; details: MHOM/IN/80/DD8, 72 h, read-out: GI; outline: as §1
[3] = tested on: Leishmania donovani; assay: Antileishmanial activity against Leishmania donovani MHOM/IN/80/DD8 amastigote forms harboring luciferase gene infected in mouse J774 cells at 25 uM after 72 hrs by Steady-Glo reagent based luminescence assay relative to control; details: for inhibition of growth at 25 µM: MHOM/IN/80/DD8, J774, 72 h, read-out: GI
Outline: (§2)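 Stationary-phase luciferase-expressing Dd8 promastigotes infected into J774 macrophages (4×10^4/mL seeded, 24 h, 37 °C, 5% CO2) at 1:8 macrophage:parasite for 24 h. Non-internalised parasites washed off. Compounds added at 50 and 25 µM in RPMI/10% FBS for 72 h. Lysis with Steady-Glo luciferin reagent plus PBS, luminescence read. Inhibition relative to untreated infected controls.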

[4] = tested on: Leishmania donovani; assay: Antileishmanial activity against Leishmania donovani MHOM/IN/80/DD8 amastigote forms harboring luciferase gene infected in mouse J774 cells at 50 uM after 72 hrs by Steady-Glo reagent based luminescence assay relative to control; details: for inhibition of growth at 50 µM: MHOM/IN/80/DD8, J774, 72 h, read-out: GI; outline: as §2

SMILES | inhibition of growth at 25 µM [1] | inhibition of growth at 50 µM [2] | inhibition of growth at 25 µM [3] | inhibition of growth at 50 µM [4] | growth inhibition (GI) [3] | growth inhibition (GI) [4]
COc1ccc(OC)c(-c2c3c(nc4c2c(-c2c[nH]c5ccccc25)nn4-c2ccc(Cl)c(Cl)c2)CC(C)(C)CC3=O)c1 | 41.3% | 51.8% | 24.6% | 41.3% |  | 
COc1ccc(OC)c(-c2c3c(nc4c2c(-c2c[nH]c5ccccc25)nn4-c2ccc(Cl)cc2)CCC3=O)c1 | 61.2% | 67.2% |  |  | inactive | inactive
CC1(C)CC(=O)c2c(nc3c(c(-c4c[nH]c5ccccc45)nn3-c3ccc(Cl)cc3)c2-c2ccc(Cl)cc2)C1 | 56.7% | 67.4% |  |  | inactive | inactive
COc1ccc(OC)c(-c2c3c(nc4c2c(-c2c[nH]c5ccccc25)nn4-c2ccc(F)cc2)-c2ccccc2C3=O)c1 | 49.8% | 58.3% |  |  | inactive | inactive
O=C1C2=C(Nc3c(c(-c4c[nH]c5ccccc45)nn3-c3ccc(F)cc3)C2c2ccc(Cl)cc2)c2ccccc21 (stereo not drawn) | 54.2% | 68.3% |  |  | inactive | inactive
COc1ccc(-c2c3c(nc4c2c(-c2c[nH]c5ccccc25)nn4-c2ccc(Cl)c(Cl)c2)CCC3=O)cc1OC | 52.4% | 81.1% | 20.8% | 34.3% |  | 
COc1ccc(C2C3=C(Nc4c2c(-c2c[nH]c5ccccc25)nn4-c2ccc(Cl)cc2)c2ccccc2C3=O)c(OC)c1OC (stereo not drawn) | 64.2% | 67.4% |  |  | inactive | inactive
COc1cc(C2C3=C(CC(C)(C)CC3=O)Nc3c2c(-c2c[nH]c4ccccc24)nn3-c2ccc(Cl)cc2)cc(OC)c1OC (stereo not drawn) | 79.3% | 86.7% | 23.6% | 28.2% |  | 
COc1ccc(OC)c(C2C3=C(CCC3=O)Nc3c2c(-c2c[nH]c4ccccc24)nn3-c2ccc(Cl)cc2)c1 (stereo not drawn) | 85.5% | 93.2% | 37.3% | 42.6% |  | 
COc1ccc(-c2c3c(nc4c2c(-c2c[nH]c5ccccc25)nn4-c2ccc(Cl)cc2)-c2ccccc2C3=O)c(OC)c1OC | 52.6% | 63.4% |  |  | inactive | inactive
COc1cc(C2C3=C(CCC3=O)Nc3c2c(-c2c[nH]c4ccccc24)nn3-c2ccc(F)cc2)cc(OC)c1O (stereo not drawn) | 56.5% | 66.9% |  |  | inactive | inactive
CC1(C)CC(=O)c2c(nc3c(c(-c4c[nH]c5ccccc45)nn3-c3ccc(Cl)cc3)c2-c2ccc(Cl)cc2Cl)C1 | 35.7% | 40.6% |  |  | inactive | inactive
COc1ccc(-c2c3c(nc4c2c(-c2c[nH]c5ccccc25)nn4-c2ccc(Cl)c(Cl)c2)CC(C)(C)CC3=O)cc1OC | 59.4% | 74.1% |  |  | inactive | inactive
COc1ccc(-c2c3c(nc4c2c(-c2c[nH]c5ccccc25)nn4-c2ccc(Cl)cc2)CC(C)(C)CC3=O)cc1 | 44.3% | 52% |  |  | inactive | inactive
COc1ccc(-c2c3c(nc4c2c(-c2c[nH]c5ccccc25)nn4-c2ccc(Cl)cc2)-c2ccccc2C3=O)cc1 | 27.5% | 33.4% |  |  | inactive | inactive
CC1(C)CC(=O)c2c(nc3c(c(-c4c[nH]c5ccccc45)nn3-c3ccc(F)cc3)c2-c2ccc(Cl)cc2)C1 | 61.3% | 68.6% |  |  | inactive | inactive
COc1cc(-c2c3c(nc4c2c(-c2c[nH]c5ccccc25)nn4-c2ccc(Cl)cc2)CC(C)(C)CC3=O)cc(OC)c1OC | 59.1% | 68.6% |  |  | inactive | inactive
